Measurements reported in ChEMBL document CHEMBL1131103, “Synthesis and biological evaluation of 2-acyl analogues of paclitaxel (Taxol)” (J Med Chem, 1998).

Columns and labels:
Burkitts lymphoma cell = test: Cytotoxic activity against was measured human Burkitt lymphoma cell lines.; type: functional, cell-based
Method in brief: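 CA46 Burkitt lymphoma cells in 5.0-mL suspension culture, counted after 24 h at 37 °C under 5% CO₂. IC₅₀ = drug concentration halving the increase in cell number. Highest concentration 100 nM. At least two independent experiments.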

Bos taurus [1] = species on record: Bos taurus; test: Polymerizing activity of tubulin in glutamate against bovine brain tubulin homogenate was measured at 0.4 M concentrations; type: functional
Method in brief: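 Purified, electrophoretically homogeneous bovine brain tubulin assembled at room temperature without GTP or Mg²⁺ in 0.4 M monosodium glutamate (from 2 M stock, pH 6.6). Polymer pelleted by centrifugation. IC₅₀ = drug concentration lowering supernatant protein by 50% versus no-drug control. Up to 40 µM. At least three independent experiments, or at least two where IC₅₀ exceeded 40 µM.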

Bos taurus [2] = species on record: Bos taurus; test: Polymerizing activity of tubulin in glutamate against bovine brain tubulin homogenate was measured at 0.8M concentrations; type: functional
Method in brief: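 Bovine brain tubulin, purified to electrophoretic homogeneity, in 0.8 M monosodium glutamate (from 2 M stock, pH 6.6), room temperature, no GTP. Polymer removed by centrifugation. IC₅₀ = concentration reducing supernatant protein by 50% relative to drug-free control. Maximum 40 µM. At least three independent experiments, or at least two for IC₅₀ over 40 µM.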

[3] = tested on: Panel colon (Carcinoma cell lines); test: Cytotoxic activity was measured against human colon carcinoma cell lines; type: functional, cell-based
Method in brief: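 HCT116 colon carcinoma monolayers in 96-well plates, 48 h at 37 °C under 5% CO₂. Cell protein measured. IC₅₀ = concentration giving 50% inhibition of the increase in cell protein.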

Bos taurus [4] = species on record: Bos taurus; test: Polymerizing activity of microtubule protein against the twice cycled microtubule protein; type: functional
Method in brief: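 Twice-cycled microtubule protein, stored in liquid nitrogen, at 1.0 mg/mL final in 0.1 M MES, 1 mM EGTA, 0.5 mM MgCl₂, pH 6.6, 37 °C, no GTP. Compound at 2.5, 5.0 and 10 µM. Absorbance read every 10 s and initial linear slopes taken. EC0.01 = interpolated concentration giving an initial slope of 0.01 A unit/min.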

[5] = tested on: Panel ovarian (Carcinoma cell lines); test: Cytotoxic activity was measured against human Ovarian carcinoma cell lines; type: functional, cell-based
Method in brief: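 Ovarian carcinoma line 1A9, a subclone of A2780, grown as monolayers in 96-well plates for 96 h at 37 °C, 5% CO₂. Cell protein quantitated (Skehan method). IC₅₀ = concentration inhibiting the increase in cell protein by 50%.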

ptx-10/22 = test: Relative resistance was measured against human paclitaxel-resistant cell lines; type: functional, cell-based; details: 1A9(PTX22)

Row | Structure (SMILES) | IC50 (Bos taurus [1]) | IC50 (Bos taurus [2]) | IC50 (Burkitts lymphoma cell) | IC50 [3] | EC0.01 (relative to paclitaxel) (Bos taurus [4]) | IC50 [5] | relative resistance (ptx-10/22)
1 | CC(=O)O[C@H]1C(=O)[C@@]2(C)[C@H]([C@H](OC(=O)c3cccc(F)c3)[C@]3(O)C[C@H](OC(=O)[C@H](O)[C@@H](NC(=O)c4ccccc4)c4ccccc4)C(C)=C1C3(C)C)[C@]1(OC(C)=O)CO[C@@H]1C[C@@H]2O | 1.2 relative to paclitaxel | 2.6 relative to paclitaxel |  | 0.45 relative to paclitaxel | 0.7 | 0.4 relative to paclitaxel | 0.96
2 | CC(=O)O[C@H]1C(=O)[C@@]2(C)[C@H]([C@H](OC(=O)c3cc([N+](=O)[O-])cc([N+](=O)[O-])c3)[C@]3(O)C[C@H](OC(=O)[C@H](O)[C@@H](NC(=O)c4ccccc4)c4ccccc4)C(C)=C1C3(C)C)[C@]1(OC(C)=O)CO[C@@H]1C[C@@H]2O | > 1.7 relative to paclitaxel | > 8.9 relative to paclitaxel | 2.3 relative to paclitaxel | 3.1 relative to paclitaxel | 4.2 | 20 relative to paclitaxel | 
3 | CC(=O)O[C@H]1C(=O)[C@@]2(C)[C@H]([C@H](OC(=O)c3cccc(C#N)c3)[C@]3(O)C[C@H](OC(=O)[C@H](O)[C@@H](NC(=O)c4ccccc4)c4ccccc4)C(C)=C1C3(C)C)[C@]1(OC(C)=O)CO[C@@H]1C[C@@H]2O | 0.63 relative to paclitaxel |  |  | 1.1 relative to paclitaxel | 1 | 0.32 relative to paclitaxel | 1.3
4 | COc1cccc(C(=O)O[C@H]2[C@@H]3[C@]4(OC(C)=O)CO[C@@H]4C[C@H](O)[C@@]3(C)C(=O)[C@H](OC(C)=O)C3=C(C)[C@@H](OC(=O)[C@H](O)[C@@H](NC(=O)c4ccccc4)c4ccccc4)C[C@]2(O)C3(C)C)c1 | 0.22 relative to paclitaxel |  | 0.27 relative to paclitaxel | 0.35 relative to paclitaxel | 0.5 | 0.095 relative to paclitaxel | 0.71
5 | CC(=O)O[C@H]1C(=O)[C@@]2(C)[C@H]([C@H](OC(=O)c3cc(F)cc(F)c3)[C@]3(O)C[C@H](OC(=O)[C@H](O)[C@@H](NC(=O)c4ccccc4)c4ccccc4)C(C)=C1C3(C)C)[C@]1(OC(C)=O)CO[C@@H]1C[C@@H]2O | 0.29 relative to paclitaxel |  |  | 0.36 relative to paclitaxel | 0.6 | 0.12 relative to paclitaxel | 1.1
6 | CC(=O)O[C@H]1C(=O)[C@@]2(C)[C@H]([C@H](OC(=O)c3cccc(C(F)(F)F)c3)[C@]3(O)C[C@H](OC(=O)[C@H](O)[C@@H](NC(=O)c4ccccc4)c4ccccc4)C(C)=C1C3(C)C)[C@]1(OC(C)=O)CO[C@@H]1C[C@@H]2O | > 1.7 relative to paclitaxel | 6.7 relative to paclitaxel | 0.67 relative to paclitaxel | 3 relative to paclitaxel | 1.3 | 1.4 relative to paclitaxel | 
7 | CC(=O)O[C@H]1C(=O)[C@@]2(C)[C@H]([C@H](OC(=O)c3ccc(Cl)cc3)[C@]3(O)C[C@H](OC(=O)[C@H](O)[C@@H](NC(=O)c4ccccc4)c4ccccc4)C(C)=C1C3(C)C)[C@]1(OC(C)=O)CO[C@@H]1C[C@@H]2O | > 1.7 relative to paclitaxel | > 8.9 relative to paclitaxel | 1.3 relative to paclitaxel |  |  | 7.6 relative to paclitaxel | 
8 | COc1cc(C(=O)O[C@H]2[C@@H]3[C@]4(OC(C)=O)CO[C@@H]4C[C@H](O)[C@@]3(C)C(=O)[C@H](OC(C)=O)C3=C(C)[C@@H](OC(=O)[C@H](O)[C@@H](NC(=O)c4ccccc4)c4ccccc4)C[C@]2(O)C3(C)C)cc(OC)c1OC | > 1.7 relative to paclitaxel | > 8.9 relative to paclitaxel | > 3.3 relative to paclitaxel | 110 relative to paclitaxel | 32 | > 48 relative to paclitaxel | 
9 | CC(=O)O[C@H]1C(=O)[C@@]2(C)[C@H]([C@H](OC(=O)c3ccc(Cl)c(Cl)c3)[C@]3(O)C[C@H](OC(=O)[C@H](O)[C@@H](NC(=O)c4ccccc4)c4ccccc4)C(C)=C1C3(C)C)[C@]1(OC(C)=O)CO[C@@H]1C[C@@H]2O | 0.41 relative to paclitaxel |  |  | 0.77 relative to paclitaxel | 0.76 | 1 relative to paclitaxel | 0.27

Further lines, with some results ahead:

Row | IC50 (Bos taurus [1]) | IC50 (Bos taurus [2]) | Structure (SMILES) | IC50 (Burkitts lymphoma cell) | IC50 [3] | EC0.01 (relative to paclitaxel) (Bos taurus [4]) | IC50 [5] | relative resistance (ptx-10/22)
10 | > 1.7 relative to paclitaxel | 3.1 relative to paclitaxel | CC(=O)O[C@H]1C(=O)[C@@]2(C)[C@H]([C@H](OC(=O)c3cc(F)c(F)cc3F)[C@]3(O)C[C@H](OC(=O)[C@H](O)[C@@H](NC(=O)c4ccccc4)c4ccccc4)C(C)=C1C3(C)C)[C@]1(OC(C)=O)CO[C@@H]1C[C@@H]2O | 1 relative to paclitaxel | 1.9 relative to paclitaxel | 1.5 | 3.1 relative to paclitaxel | 0.48
11 | > 1.7 relative to paclitaxel | > 8.9 relative to paclitaxel | COc1cccc(C(=O)O[C@H]2[C@@H]3[C@]4(OC(C)=O)CO[C@@H]4C[C@H](O)[C@@]3(C)C(=O)[C@H](OC(C)=O)C3=C(C)[C@@H](OC(=O)[C@H](O)[C@@H](NC(=O)c4ccccc4)c4ccccc4)C[C@]2(O)C3(C)C)c1OC | > 3.3 relative to paclitaxel | 59 relative to paclitaxel | > 270 | > 48 relative to paclitaxel | 
12 | > 1.7 relative to paclitaxel | > 8.9 relative to paclitaxel | CC(=O)O[C@H]1C(=O)[C@@]2(C)[C@H]([C@H](OC(=O)c3cccc(F)c3F)[C@]3(O)C[C@H](OC(=O)[C@H](O)[C@@H](NC(=O)c4ccccc4)c4ccccc4)C(C)=C1C3(C)C)[C@]1(OC(C)=O)CO[C@@H]1C[C@@H]2O |  | 0.55 relative to paclitaxel | 0.8 | 14 relative to paclitaxel | 
13 | 0.2 relative to paclitaxel |  | CC(=O)O[C@H]1C(=O)[C@@]2(C)[C@H]([C@H](OC(=O)c3cccc(N=[N+]=[N-])c3)[C@]3(O)C[C@H](OC(=O)[C@H](O)[C@@H](NC(=O)c4ccccc4)c4ccccc4)C(C)=C1C3(C)C)[C@]1(OC(C)=O)CO[C@@H]1C[C@@H]2O | 0.17 relative to paclitaxel | 1.4 relative to paclitaxel | 0.37 | 0.18 relative to paclitaxel | 0.27
14 | 0.29 relative to paclitaxel |  | CC(=O)O[C@H]1C(=O)[C@@]2(C)[C@H]([C@H](OC(=O)c3cc(F)ccc3F)[C@]3(O)C[C@H](OC(=O)[C@H](O)[C@@H](NC(=O)c4ccccc4)c4ccccc4)C(C)=C1C3(C)C)[C@]1(OC(C)=O)CO[C@@H]1C[C@@H]2O | 0.67 relative to paclitaxel | 0.44 relative to paclitaxel | 0.34 | 0.67 relative to paclitaxel | 0.57
15 | > 1.7 relative to paclitaxel | > 8.9 relative to paclitaxel | CC(=O)O[C@H]1C(=O)[C@@]2(C)[C@H]([C@H](OC(=O)c3ccc(O)cc3)[C@]3(O)C[C@H](OC(=O)[C@H](O)[C@@H](NC(=O)c4ccccc4)c4ccccc4)C(C)=C1C3(C)C)[C@]1(OC(C)=O)CO[C@@H]1C[C@@H]2O | 3 relative to paclitaxel | 52 relative to paclitaxel | 19 | 31 relative to paclitaxel | 
16 | 0.3 relative to paclitaxel |  | CC(=O)O[C@H]1C(=O)[C@@]2(C)[C@H]([C@H](OC(=O)c3cccc(Cl)c3)[C@]3(O)C[C@H](OC(=O)[C@H](O)[C@@H](NC(=O)c4ccccc4)c4ccccc4)C(C)=C1C3(C)C)[C@]1(OC(C)=O)CO[C@@H]1C[C@@H]2O | 0.67 relative to paclitaxel | 1.7 relative to paclitaxel | 0.92 | 0.05 relative to paclitaxel | 2.9
17 | 0.38 relative to paclitaxel |  | CC(=O)O[C@H]1C(=O)[C@@]2(C)[C@H]([C@H](OC(=O)c3ccccc3N=[N+]=[N-])[C@]3(O)C[C@H](OC(=O)[C@H](O)[C@@H](NC(=O)c4ccccc4)c4ccccc4)C(C)=C1C3(C)C)[C@]1(OC(C)=O)CO[C@@H]1C[C@@H]2O |  | 0.36 relative to paclitaxel | 0.7 | 0.77 relative to paclitaxel | 0.67
18 | 0.91 relative to paclitaxel |  | CC(=O)O[C@H]1C(=O)[C@@]2(C)[C@H]([C@H](OC(=O)c3cc(Cl)cc(Cl)c3)[C@]3(O)C[C@H](OC(=O)[C@H](O)[C@@H](NC(=O)c4ccccc4)c4ccccc4)C(C)=C1C3(C)C)[C@]1(OC(C)=O)CO[C@@H]1C[C@@H]2O | 0.67 relative to paclitaxel | 0.51 relative to paclitaxel | 0.44 | 0.38 relative to paclitaxel | 0.48
19 | 0.2 relative to paclitaxel |  | COc1ccc(OC)c(C(=O)O[C@H]2[C@@H]3[C@]4(OC(C)=O)CO[C@@H]4C[C@H](O)[C@@]3(C)C(=O)[C@H](OC(C)=O)C3=C(C)[C@@H](OC(=O)[C@H](O)[C@@H](NC(=O)c4ccccc4)c4ccccc4)C[C@]2(O)C3(C)C)c1 | 0.67 relative to paclitaxel | 0.14 relative to paclitaxel | 0.5 | 0.12 relative to paclitaxel | 0.76
20 | 0.24 relative to paclitaxel |  | CC(=O)O[C@H]1C(=O)[C@@]2(C)[C@H]([C@H](OC(=O)c3cccc(Br)c3)[C@]3(O)C[C@H](OC(=O)[C@H](O)[C@@H](NC(=O)c4ccccc4)c4ccccc4)C(C)=C1C3(C)C)[C@]1(OC(C)=O)CO[C@@H]1C[C@@H]2O |  | 0.32 relative to paclitaxel | 0.8 | 0.32 relative to paclitaxel | 0.42
21 | > 1.7 relative to paclitaxel | 2.7 relative to paclitaxel | CSc1cccc(C(=O)O[C@H]2[C@@H]3[C@]4(OC(C)=O)CO[C@@H]4C[C@H](O)[C@@]3(C)C(=O)[C@H](OC(C)=O)C3=C(C)[C@@H](OC(=O)[C@H](O)[C@@H](NC(=O)c4ccccc4)c4ccccc4)C[C@]2(O)C3(C)C)c1 | 1 relative to paclitaxel |  |  | 3.3 relative to paclitaxel | 0.52
